Source: ChEMBL document CHEMBL1649277, “Inhibition of herpesvirus replication by 5-substituted 4'-thiopyrimidine nucleosides” (Antimicrob Agents Chemother, 2009)
Calls of active or inactive are those of the source. The rule behind the calls is not given here.

Legend:
Human betaherpesvirus 5 [1] = assay: Antiviral activity against human cytomegalovirus AD169 infected in HFF after 8 to 10 days by plaque reduction assay; format: functional, organism-based; conditions: Human betaherpesvirus 5, AD169
Method in brief: (§1)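 Plaque reduction on confluent HFF monolayers in triplicate wells: 1 h adsorption, then six serial compound dilutions (top 100 μM) in MEM with 2% FBS, no immunoglobulin. Incubation was 8 days for HCMV and 10 days for VZV. Plaques were stained with 0.017% neutral red in PBS and counted microscopically. EC50 was interpolated at 50% plaque reduction.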

Human alphaherpesvirus 3 = assay: Antiviral activity against VZV Ellan infected in HFF after 8 to 10 days by plaque reduction assay; format: functional, organism-based; conditions: Human alphaherpesvirus 3, Ellan; method in brief: as §1
Human gammaherpesvirus 4 = assay: Antiviral activity against Epstein-Barr virus infected in human Akata cells after 72 hrs; format: functional, organism-based; conditions: human gammaherpesvirus 4, Akata
Method in brief: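 Akata cells were kept in RPMI 1640 with 10% FBS. Compound ranged 100 to 0.032 μM. Latent cells were induced to lytic infection with 50 μg/ml goat anti-human IgG, and 4 × 10^4 cells were added per well. After 72 h, DNA was alkali/NaCl-denatured, blotted to nylon membrane, and viral DNA quantified by digoxigenin-probe hybridization with anti-hapten antibody detection.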

[2] = Antiviral activity against Human herpesvirus 6 GS infected in human HSB2 cells assessed as inhibition of viral replication after 7 days; format: functional, cell-based, Human herpesvirus 6 (strain GS); conditions: Human betaherpesvirus 6A, HSB2, 168 h
Method in brief: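 HSB-2 cells, 2 × 10^4 per well in RPMI 1640 with 10% FBS, received compound dilutions in triplicate wells. Cells were infected with HHV-6A strain GS and kept 7 days at 37°C. Total DNA was denatured and immobilized on nylon membrane. Viral DNA was then measured by digoxigenin-labeled probe hybridization and anti-hapten antibody detection with densitometric quantitation.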

[3] = Cytotoxicity against human BCBL1 cells after 3 days by MTS assay; format: cell-based
[4] = Selectivity index, ratio of CC50 for HFF to EC50 for […] infected in HFF
Human alphaherpesvirus 1 [5] = assay: Antiviral activity against HSV1 DM2.1 harboring frameshift mutation in TK infected in HFF after 3 days by plaque reduction assay; format: functional, organism-based; conditions: Human alphaherpesvirus 1, DM2.1, 72 h
Method in brief: (§2)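 Confluent HFF monolayers (passage <10) were infected in triplicate wells at 20–30 plaques per well, with 1 h adsorption and rocking every 15 min. Six serial dilutions (top 100 μM) were made in MEM with 2% FBS and pooled human immunoglobulin. Cells were incubated 3 days and stained with crystal violet. Plaques were counted, and EC50 was interpolated from plaque reduction.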

Human alphaherpesvirus 1 [6] = assay: Antiviral activity against HSV1 B-2006 harboring frameshift mutation at Q185 in TK infected in HFF after 3 days by plaque reduction assay; format: functional, organism-based; conditions: Human alphaherpesvirus 1, B-2006, 72 h; method in brief: as §2
Human alphaherpesvirus 2 [7] = assay: Antiviral activity against HSV2 AG-3 harboring TK Q105P mutant gene infected in HFF after 3 days by plaque reduction assay; format: functional, organism-based; conditions: Human alphaherpesvirus 2, AG-3, 72 h; method in brief: as §2
Human alphaherpesvirus 2 [8] = assay: Antiviral activity against HSV2 11680 harboring TK R223H mutant gene infected in HFF after 3 days by plaque reduction assay; format: functional, organism-based; conditions: Human alphaherpesvirus 2, 11680, 72 h; method in brief: as §2
Human betaherpesvirus 5 [9] = assay: Antiviral activity against human cytomegalovirus PFAB300 harboring UL54 L724V mutant gene infected in HFF after 8 to 10 days by plaque reduction assay; format: functional, organism-based; conditions: Human betaherpesvirus 5, PFAB300
Method in brief: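 Plaque reduction in confluent HFF with six serial dilutions (top 100 μM) and no immunoglobulin added. Virus was adsorbed 1 h on triplicate wells. Cells were incubated 8 days, stained with 0.017% neutral red in PBS, and plaques counted. EC50 is the concentration reducing plaque number by 50%.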

Human alphaherpesvirus 2 [10] = assay: Antiviral activity against 4'-thioIDU-resistant HSV2 infected in HFF after 3 days by plaque reduction assay; format: functional, organism-based; conditions: Human alphaherpesvirus 2, 72 h; method in brief: as §2
Human alphaherpesvirus 2 [11] = assay: Antiviral activity against HSV2 infected in BALB/c mouse assessed as virus-induced mortality rate at 30 mg/kg, po BID administered 24 hrs post infection; format: functional
Human alphaherpesvirus 2 [12] = assay: Antiviral activity against HSV2 infected in BALB/c mouse assessed mean time to virus-induced death at 30 mg/kg, po BID administered 24 hrs post infection; format: functional
Human alphaherpesvirus 2 [13] = assay: Antiviral activity against HSV2 infected in BALB/c mouse assessed mean time to virus-induced death at 10 mg/kg, po BID administered 24 hrs post infection; format: functional
Human alphaherpesvirus 2 [14] = assay: Antiviral activity against HSV2 infected in BALB/c mouse assessed as virus-induced mortality rate at […], po BID administered 24 hrs post infection; format: functional
Human alphaherpesvirus 2 [15] = assay: Antiviral activity against HSV2 infected in BALB/c mouse assessed mean time to virus-induced death at […], po BID administered 24 hrs post infection; format: functional
Human alphaherpesvirus 2 [16] = assay: Antiviral activity against HSV2 infected in BALB/c mouse assessed as virus-induced mortality rate at 10 mg/kg, po BID administered 48 hrs post infection; format: functional
Human alphaherpesvirus 2 [17] = assay: Antiviral activity against HSV2 infected in BALB/c mouse assessed as virus-induced mortality rate at […], po BID administered 48 hrs post infection; format: functional
Human alphaherpesvirus 2 [18] = assay: Antiviral activity against HSV2 infected in BALB/c mouse assessed as virus-induced mortality rate at […], po BID administered 72 hrs post infection; format: functional
Human alphaherpesvirus 2 [19] = assay: Antiviral activity against HSV2 infected in BALB/c mouse assessed mean time to virus-induced death at 30 mg/kg, po BID administered 72 hrs post infection; format: functional
Human alphaherpesvirus 2 [20] = assay: Antiviral activity against HSV2 MS infected in HFF assessed as inhibition of viral DNA synthesis-associated incorporation in DNA by immunofluorescence assay; format: functional, organism-based
Method in brief: (§3)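 HFF on coverslips were infected with HSV-2 MS or the resistant isolate (MOI 0.2 PFU/cell) for 48 h. Cells were pulsed with BrdUrd or 10 μM test compound for 30 min before fixation. Incorporation was detected with a cross-reacting anti-BrdUrd monoclonal antibody, infected cells with anti-155-kDa nucleocapsid antibody, and nuclei with DAPI.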

Human alphaherpesvirus 2 [21] = assay: Antiviral activity against 4'-thioIDU-resistant HSV2 infected in HFF assessed as inhibition of viral DNA synthesis-associated incorporation in DNA by immunofluorescence assay; format: functional, organism-based; method in brief: as §3

Compound: O=c1[nH]c(=O)n([C@H]2C[C@H](O)[C@@H](CO)S2)cc1I
- EC50 (Human betaherpesvirus 5 [1]): 5.85 µM
- EC50 (Human alphaherpesvirus 3): 2 µM
- EC50 (Human gammaherpesvirus 4): > 0.16 µM
- EC50 [2]: > 100 µM
- CC50 at 72 h [3]: 14 µM
- Ratio CC50/EC50 [4]: > 1250
- EC50 (Human alphaherpesvirus 1 [5]): > 444 µM
- EC50 (Human alphaherpesvirus 1 [6]): > 444 µM
- EC50 (Human alphaherpesvirus 2 [7]): > 444 µM
- EC50 (Human alphaherpesvirus 2 [8]): 246 µM
- EC50 (Human betaherpesvirus 5 [9]): 25 µM
- EC50 (Human alphaherpesvirus 2 [10]): 57 µM
- Activity (Human alphaherpesvirus 2 [11]): 100%
- Time (Human alphaherpesvirus 2 [12]): 12.1 days
- Time (Human alphaherpesvirus 2 [13]): 9.8 days
- Activity (Human alphaherpesvirus 2 [14]): 100%
- Time (Human alphaherpesvirus 2 [15]): 8.2 days
- Activity (Human alphaherpesvirus 2 [16]): 73%
- Activity (Human alphaherpesvirus 2 [17]): 93%
- Activity (Human alphaherpesvirus 2 [18]): 100%
- Time (Human alphaherpesvirus 2 [19]): 11.7 days
- inhibition (Human alphaherpesvirus 2 [20]): Active
- inhibition (Human alphaherpesvirus 2 [21]): inactive
